Calls of active or inactive are those of the source. No cut-off for these calls is given here.
How the values were obtained:
[1] = target: T1, Nucleotide-binding oligomerization domain-containing protein 1 (Homo sapiens) (UniProt Q9Y239); assay: Antagonist activity at human NOD1 expressed in HEK-blue cells assessed as inhibition of C12-iE-DAP-stimulated cell activation at 5 uM preincubated for 3 hrs followed by C12-iE-DAP addition measured after 20 hrs by SEAP reporter gene assay; type: cell-based
T1 sequence (whole entry): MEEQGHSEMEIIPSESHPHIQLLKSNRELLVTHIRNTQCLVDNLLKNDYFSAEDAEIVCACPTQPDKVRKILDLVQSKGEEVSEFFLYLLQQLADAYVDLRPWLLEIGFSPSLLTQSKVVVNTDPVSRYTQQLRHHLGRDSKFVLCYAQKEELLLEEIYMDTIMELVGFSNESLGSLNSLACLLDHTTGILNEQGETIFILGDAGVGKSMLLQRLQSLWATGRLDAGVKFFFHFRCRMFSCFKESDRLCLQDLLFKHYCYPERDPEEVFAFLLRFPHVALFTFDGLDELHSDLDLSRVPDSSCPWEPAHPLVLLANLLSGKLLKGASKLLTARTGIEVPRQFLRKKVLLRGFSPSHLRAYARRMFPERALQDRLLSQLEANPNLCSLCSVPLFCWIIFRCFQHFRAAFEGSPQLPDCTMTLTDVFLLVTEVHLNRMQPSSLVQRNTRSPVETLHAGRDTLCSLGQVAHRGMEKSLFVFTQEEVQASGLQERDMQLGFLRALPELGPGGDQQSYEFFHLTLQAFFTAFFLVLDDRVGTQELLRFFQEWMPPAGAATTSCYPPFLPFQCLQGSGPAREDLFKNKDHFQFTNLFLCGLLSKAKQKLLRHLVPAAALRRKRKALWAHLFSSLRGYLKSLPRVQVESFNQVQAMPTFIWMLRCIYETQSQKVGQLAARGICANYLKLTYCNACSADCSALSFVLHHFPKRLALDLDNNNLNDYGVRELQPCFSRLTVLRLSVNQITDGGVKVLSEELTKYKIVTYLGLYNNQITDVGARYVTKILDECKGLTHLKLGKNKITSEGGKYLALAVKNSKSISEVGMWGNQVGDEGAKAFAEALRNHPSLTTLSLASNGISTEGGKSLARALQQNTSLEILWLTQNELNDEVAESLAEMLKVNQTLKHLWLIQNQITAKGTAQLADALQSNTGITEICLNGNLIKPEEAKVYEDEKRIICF

[2] = test system: Lewis lung carcinoma cell line; assay: Antitumor activity against mouse LLC cells implanted in C57BL/6 mouse assessed as tumor weight inhibition at 20 mg/kg, iv administered daily measured 11 days after tumor implantation; type: functional, organism-based
[3] = target: T1, Nucleotide-binding oligomerization domain-containing protein 1 (Homo sapiens); assay: Inhibition of NOD1 in human THP1 cells assessed as suppression of C12-iE-DAP-stimulated p38 phosphorylation at 1 to 10 uM preincubated for 1 hr followed by C12-iE-DAP stimulation after 45 mins by Western blot analysis; type: cell-based
Outline: (§1)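 PMA (20 ng/mL, 48 h)-differentiated THP1 macrophages rested 24 h in PMA-free medium, serum-starved (0.1% FBS) overnight, pretreated 1 h with compound, stimulated 45 min with C12-iE-DAP 50 ng/mL. Lysates run on 8% SDS-PAGE, immunoblotted for phospho and total RIP2, p38, JNK, ERK and IκBα.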

[4] = test system: Lewis lung carcinoma cell line; assay: Potentiation of paclitaxel-mediated antitumor activity against mouse LLC cells implanted in C57BL/6 mouse assessed as tumor weight inhibition at 20 mg/kg, iv administered daily measured 11 days after tumor implantation (reference value: 34.54 %); type: functional; settings: 264 h, read-out: TGI
[5] = target: T2, Nucleotide-binding oligomerization domain-containing protein 2 (Homo sapiens, UniProt Q9HC29); assay: Antagonist activity at human NOD2 expressed in HEK-Blue cells assessed as inhibition of MDP-stimulated cell activation at 5 uM preincubated for 3 hrs followed by MDP addition measured after 20 hrs by SEAP reporter gene assay; type: cell-based
[6] = target: T2, Nucleotide-binding oligomerization domain-containing protein 2; assay: Inhibition of human NOD2 expressed in HEK293 cells assessed as suppression of MDP-stimulated p38 phosphorylation preincubated for 1 hr followed by MDP stimulation measured after 1 hr by Western blot analysis
[7] = target: T1, Nucleotide-binding oligomerization domain-containing protein 1 (Homo sapiens); assay: Inhibition of NOD1 in human PBMC-derived macrophages assessed as reduction in C12-iE-DAP-stimulated TNFalpha mRNA expression at 10 uM preincubated for 1 hr followed by C12-iE-DAP stimulation for 90 mins by RT-qPCR analysis
Outline: (§2)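 Human CD14+ monocytes from donor PBMC, differentiated 7 days with M-CSF 20 ng/mL to macrophages; 1.0 × 10^6 cells pretreated 1 h with compound (final 0.1% DMSO), then C12-iE-DAP 500 ng/mL or MDP 5 μg/mL for 90 min. IL-6/TNF-α mRNA by qRT-PCR, normalized to GAPDH; stimulated response set to 100%.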

[8] = target: T1, Nucleotide-binding oligomerization domain-containing protein 1 (Homo sapiens); assay: Antagonist activity at human NOD1 expressed in HEK-Blue cells assessed as inhibition of C12-iE-DAP-stimulated cell activation at 10 uM preincubated for 3 hrs followed by C12-iE-DAP addition measured after 20 hrs by SEAP reporter gene assay; type: cell-based
Outline: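 HEK-Blue hNOD1 or hNOD2 cells preincubated with compound 3 h, then stimulated 20 h with C12-iE-DAP 50 ng/mL (NOD1) or MDP 100 ng/mL (NOD2); SEAP in supernatant quantified. Primary screen at 10 μM, hits repeated in triplicate; IC50 from dose-response, mean ± SD (n = 3), only for compounds reaching ≥50% inhibition at the screening concentration.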

[9] = target: T1, Nucleotide-binding oligomerization domain-containing protein 1 (Homo sapiens); assay: Inhibition of NOD1 in human THP1 cells assessed as suppression of C12-iE-DAP-stimulated RIP2 phosphorylation at 1 to 10 uM preincubated for 1 hr followed by C12-iE-DAP stimulation after 45 mins by Western blot analysis; type: cell-based; outline: as §1
[10] = target: T2, Nucleotide-binding oligomerization domain-containing protein 2; assay: Inhibition of NOD2 in human PBMC-derived macrophages assessed as reduction in MDP-stimulated TNFalpha mRNA expression preincubated for 1 hr followed by MDP stimulation for 90 mins by RT-qPCR analysis; outline: as §2
[11] = target: T2, Nucleotide-binding oligomerization domain-containing protein 2; assay: Inhibition of NOD2 in human PBMC-derived macrophages assessed as reduction of MDP-mediated decrease in IkBalpha levels at 1 to 10 uM preincubated for 1 hr followed by MDP stimulation for 1 hr by Western blot analysis
[12] = organism: Homo sapiens; assay: Inhibition of human SEAP assessed as decrease in substrate hydrolysis at 10 uM
[13] = target: Tumor necrosis factor (Homo sapiens) (UniProt P01375); assay: Inhibition of recombinant human TNFalpha expressed in HEK-Blue cells assessed as reduction in SEAP release preincubated for 3 hrs measured after 20 hrs by spectrophotometric analysis; type: cell-based
[14] = target: Toll-like receptor 4 (Homo sapiens) (UniProt O00206); assay: Inhibition of human TLR4 expressed in HEK-Blue cells assessed as reduction in LPS-EK-stimulated SEAP release preincubated for 3 hrs followed by LPS-EK addition measured after 20 hrs by spectrophotometric analysis; type: cell-based
Sequence of Toll-like receptor 4 (Homo sapiens) (O00206 whole entry): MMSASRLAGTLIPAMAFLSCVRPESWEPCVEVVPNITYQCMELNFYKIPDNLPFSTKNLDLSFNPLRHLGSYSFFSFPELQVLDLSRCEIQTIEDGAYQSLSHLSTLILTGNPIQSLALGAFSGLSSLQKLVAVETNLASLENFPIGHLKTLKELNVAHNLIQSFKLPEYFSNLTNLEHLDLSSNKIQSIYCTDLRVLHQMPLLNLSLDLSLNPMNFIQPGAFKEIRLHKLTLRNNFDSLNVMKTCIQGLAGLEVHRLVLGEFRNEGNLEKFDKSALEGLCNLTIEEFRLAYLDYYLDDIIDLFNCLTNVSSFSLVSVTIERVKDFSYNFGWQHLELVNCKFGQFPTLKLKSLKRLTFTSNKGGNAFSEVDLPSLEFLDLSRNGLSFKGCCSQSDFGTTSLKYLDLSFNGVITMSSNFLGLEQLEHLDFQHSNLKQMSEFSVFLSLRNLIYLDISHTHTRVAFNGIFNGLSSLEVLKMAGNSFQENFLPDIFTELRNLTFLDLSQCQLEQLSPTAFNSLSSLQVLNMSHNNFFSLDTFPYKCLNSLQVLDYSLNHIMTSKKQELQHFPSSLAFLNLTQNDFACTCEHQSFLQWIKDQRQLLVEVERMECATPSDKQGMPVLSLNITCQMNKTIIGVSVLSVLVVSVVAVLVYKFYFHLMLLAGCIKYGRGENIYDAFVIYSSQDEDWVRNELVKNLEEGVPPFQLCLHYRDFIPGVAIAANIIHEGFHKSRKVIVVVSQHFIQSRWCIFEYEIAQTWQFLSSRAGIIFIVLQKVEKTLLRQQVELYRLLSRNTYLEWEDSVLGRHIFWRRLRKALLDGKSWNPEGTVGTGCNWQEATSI

T2 sequence (Q9HC29 whole entry, the tested form may be a part): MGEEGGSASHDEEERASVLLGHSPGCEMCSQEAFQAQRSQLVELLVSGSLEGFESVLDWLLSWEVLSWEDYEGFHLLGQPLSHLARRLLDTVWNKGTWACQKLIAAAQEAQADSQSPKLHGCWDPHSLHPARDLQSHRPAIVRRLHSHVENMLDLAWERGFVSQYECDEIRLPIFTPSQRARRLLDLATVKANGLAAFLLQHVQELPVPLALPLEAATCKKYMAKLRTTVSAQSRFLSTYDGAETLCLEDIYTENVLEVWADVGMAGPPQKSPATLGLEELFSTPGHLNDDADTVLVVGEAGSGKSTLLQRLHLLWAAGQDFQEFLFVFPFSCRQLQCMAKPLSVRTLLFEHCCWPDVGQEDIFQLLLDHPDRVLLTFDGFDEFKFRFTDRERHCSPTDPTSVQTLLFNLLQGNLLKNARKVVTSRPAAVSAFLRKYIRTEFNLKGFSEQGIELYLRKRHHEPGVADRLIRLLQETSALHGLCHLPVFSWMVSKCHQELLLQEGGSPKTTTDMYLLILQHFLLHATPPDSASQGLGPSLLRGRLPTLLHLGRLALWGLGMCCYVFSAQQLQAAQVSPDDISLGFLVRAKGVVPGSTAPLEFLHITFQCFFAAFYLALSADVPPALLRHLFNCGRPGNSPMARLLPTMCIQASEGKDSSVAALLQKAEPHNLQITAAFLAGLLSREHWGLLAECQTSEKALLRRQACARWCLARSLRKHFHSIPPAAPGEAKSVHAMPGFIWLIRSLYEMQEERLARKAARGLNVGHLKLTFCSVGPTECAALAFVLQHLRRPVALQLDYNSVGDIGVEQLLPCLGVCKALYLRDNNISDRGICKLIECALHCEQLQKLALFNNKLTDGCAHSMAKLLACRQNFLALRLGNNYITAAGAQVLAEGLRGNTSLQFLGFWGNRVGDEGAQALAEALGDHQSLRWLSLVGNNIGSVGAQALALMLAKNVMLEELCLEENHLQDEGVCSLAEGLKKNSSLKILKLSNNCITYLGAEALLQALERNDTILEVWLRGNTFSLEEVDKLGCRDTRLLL
Sequence of Tumor necrosis factor (Homo sapiens) (P01375 whole entry): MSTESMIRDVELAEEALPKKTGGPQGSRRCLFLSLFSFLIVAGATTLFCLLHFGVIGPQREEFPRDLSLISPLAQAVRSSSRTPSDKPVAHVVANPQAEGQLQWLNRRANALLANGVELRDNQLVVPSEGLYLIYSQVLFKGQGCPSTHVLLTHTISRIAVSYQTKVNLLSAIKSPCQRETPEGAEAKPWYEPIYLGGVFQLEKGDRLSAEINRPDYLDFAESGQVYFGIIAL

CCCNC(=O)CC[C@H]1NC(=O)c2cc(Oc3cccc(N(C)C)c3)c(NC(=O)COCc3ccccc3)cc2NC1=O
inhibition [1]: 77.7%
TGI [2]: inactive
inhibition [3]: Active
inhibition in vivo at 20 mg/kg [4]: 67.3%
inhibition [5]: 60.9%
inhibition [6]: Dose-dependent effect
inhibition [7]: 35.2%
inhibition [8]: 86.2%
inhibition [9]: Active
inhibition [10]: Dose-dependent effect
inhibition [11]: Active
inhibition [12]: inactive
inhibition [13]: inactive
inhibition [14]: inactive

From ChEMBL document CHEMBL4014339, “Discovery of 1,4-Benzodiazepine-2,5-dione (BZD) Derivatives as Dual Nucleotide Binding Oligomerization Domain Containing 1/2 (NOD1/NOD2) Antagonists Sensitizing Paclitaxel (PTX) To Suppress Lewis Lung Carcinoma (LLC) Growth in Vivo” (J Med Chem, 2017)
